Laboratory results: ChEMBL document CHEMBL4177755, “Combating Drug-Resistant Fungi with Novel Imperfectly Amphipathic Palindromic Peptides” (J Med Chem, 2018)

Tests used:
Candida albicans [1] = assay: Antifungal activity against Candida albicans cgmcc 2.2086 in presence of NH4Cl by broth dilution method; type: functional
Pichia kudriavzevii [2] = assay: Antifungal activity against Candida krusei cgmcc 2.1857 after 48 hrs by broth microdilution method; type: functional; details: cgmcc 2.1857, 48 h
How it was run: (§1)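 Modified CLSI M27-A2 broth microdilution. Yeast were suspended in MOPS-buffered RPMI 1640 at a final (0.5−1) × 10^3 CFU/mL and mixed 1:1 with peptide serially diluted in 0.2% BSA. Plates were incubated 48 h at 28 °C and read at A492. MIC is the lowest concentration giving 95% inhibition. Run in triplicate with three biological replicates.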

Staphylococcus aureus [3] = assay: Antibacterial activity against Staphylococcus aureus ATCC 29213 after 24 hrs; type: functional; details: ATCC 29213, 24 h
How it was run: (§2)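 Modified NCCLS broth microdilution. Mid-log bacteria at (0.5−1) × 10^5 CFU/mL in MHB were mixed 1:1 with peptide serially diluted in 0.2% BSA and incubated 24 h at 37 °C. Absorbance was read at 492 nm; MIC is the lowest concentration inhibiting 95% of growth. At least 3 repeats.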

Candida albicans [4] = assay: Antifungal activity against Candida albicans SP3902 after 48 hrs by broth microdilution method; type: functional; details: SP3902, 48 h
How it was run: (§3)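 Modified CLSI M27-A2 broth microdilution. Yeast at (0.5−1) × 10^3 CFU/mL in MOPS-buffered RPMI 1640 was mixed 1:1 with peptide serially diluted in 0.2% BSA and incubated 48 h at 28 °C. Absorbance was read at 492 nm; MIC is the lowest concentration inhibiting 95% of growth. Triplicate, three biological replicates.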

Candida tropicalis = assay: Antifungal activity against Candida tropicalis cgmcc 2.1975 after 48 hrs by broth microdilution method; type: functional; details: cgmcc 2.1975, 48 h; how it was run: as §1
Candida albicans [5] = assay: Fungicidal activity against Candida albicans 14936 after 96 hrs; type: functional; details: Candida albicans, 14936, 96 h; read-out: MFC99.9
How it was run: (§4)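 After the 48 h, 28 °C broth microdilution in MOPS-buffered RPMI 1640 (inoculum (0.5−1) × 10^3 CFU/mL), 50 μL from each well was plated on YM agar for a further 48 h at 28 °C. MFC is the lowest concentration killing at least 99.9% of cells. Triplicate, three biological replicates.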

Candida albicans [6] = assay: Antifungal activity against Candida albicans cgmcc 2.2086 after 48 hrs by broth microdilution method; type: functional; details: cgmcc 2.2086, 48 h; how it was run: as §3
[7] = Cytotoxicity against HEK293T cells assessed as cell viability at 2 to 64 uM after 24 hrs by MTT assay relative to control; type: cell-based, HEK-293T; details: human, read-out: Activity
How it was run: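 MTT viability assay. RAW264.7 or HEK293T cells at (1.0−2.0) × 10^5 per well were exposed to a peptide concentration series for 24 h at 37 °C in 5% CO2. MTT was then added at 0.5 mg/mL final for 4 h; formazan was dissolved in DMSO and read at 570 nm. Results average three independent trials.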

Escherichia coli [8] = assay: Antibacterial activity against Escherichia coli ATCC 25922 after 18 hrs in presence of FeCl3 by broth dilution method; type: functional; details: ATCC 25922, 18 h
Candida albicans [9] = assay: Antifungal activity against Candida albicans cgmcc 2.2086 in presence of CaCl2 by broth dilution method; type: functional
Candida parapsilosis [10] = assay: Fungicidal activity against Candida parapsilosis cgmcc 2.3989 after 96 hrs; type: functional; details: Lodderomyces parapsilosis, cgmcc 2.3989, 96 h; read-out: MFC99.9
How it was run: (§5)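 Wells from the 48 h, 28 °C RPMI 1640/MOPS microdilution plates were plated on YM agar and incubated a further 48 h at 28 °C. MFC is the lowest concentration killing at least 99.9% of cells. Run in triplicate with three biological replicates.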

Pichia kudriavzevii [11] = assay: Fungicidal activity against Candida krusei cgmcc 2.1857 after 96 hrs; type: functional; details: cgmcc 2.1857, 96 h, read-out: MFC99.9; how it was run: as §5
Salmonella typhimurium [12] = assay: Antibacterial activity against Salmonella typhimurium ATCC 14028 after 24 hrs; type: functional, Salmonella enterica subsp. enterica serovar Typhimurium; details: Salmonella enterica, ATCC 14028, 24 h
How it was run: (§6)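 Broth microdilution. Mid-log bacteria in MHB at a final (0.5−1) × 10^5 CFU/mL were mixed with equal volumes of peptide serially diluted in 0.2% BSA. Plates were incubated 24 h at 37 °C and read at A492. MIC is the lowest concentration inhibiting 95% of growth. Each test was repeated at least 3 times.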

Candida albicans [13] = assay: Antifungal activity against Candida albicans cgmcc 2.2086 in presence of MgCl2 by broth dilution method; type: functional
Escherichia coli [14] = assay: Antibacterial activity against Escherichia coli ATCC 25922 after 18 hrs in presence of ZnCl2 by broth dilution method; type: functional; details: ATCC 25922, 18 h
Candida parapsilosis [15] = assay: Antifungal activity against Candida parapsilosis cgmcc 2.3989 after 48 hrs by broth microdilution method; type: functional; details: Lodderomyces parapsilosis, cgmcc 2.3989, 48 h; how it was run: as §1
Candida albicans [16] = assay: Antifungal activity against fluconazole-resistant Candida albicans 56214 after 48 hrs by broth microdilution method; type: functional; details: Candida albicans, 56214, 48 h; how it was run: as §3
Staphylococcus aureus [17] = assay: Antibacterial activity against methicillin-resistant Staphylococcus aureus ATCC 4330 after 24 hrs; type: functional; details: ATCC 4330, 24 h; how it was run: as §2
Salmonella typhimurium [18] = assay: Bactericidal activity against Salmonella typhimurium ATCC 14028; type: functional, Salmonella enterica subsp. enterica serovar Typhimurium; details: Salmonella enterica, read-out: MBC99.9
How it was run: (§7)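 Wells from the 24 h, 37 °C MHB microdilution plates (bacteria at a final (0.5−1) × 10^5 CFU/mL; peptide diluted in 0.2% BSA) were plated on agar and incubated overnight. MBC is the lowest concentration killing >99.9% of cells. Each test was reproduced at least 3 times.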

Candida albicans [19] = assay: Antifungal activity against Candida albicans 58288 after 48 hrs by broth microdilution method; type: functional; details: Candida albicans, 58288, 48 h; how it was run: as §3
Staphylococcus aureus [20] = assay: Bactericidal activity against Staphylococcus aureus ATCC 29213; type: functional; details: read-out: MBC99.9; how it was run: as §7
Candida albicans [21] = assay: Fungicidal activity against fluconazole-resistant Candida albicans 17546 after 96 hrs; type: functional; details: Candida albicans, 17546, 96 h; read-out: MFC99.9; how it was run: as §4
Candida albicans [22] = assay: Antifungal activity against Candida albicans SP3876 after 48 hrs by broth microdilution method; type: functional; details: SP3876, 48 h; how it was run: as §3
Candida albicans [23] = assay: Antifungal activity against Candida albicans 14936 after 48 hrs by broth microdilution method; type: functional; details: Candida albicans, 14936, 48 h; how it was run: as §3
Candida albicans [24] = assay: Fungicidal activity against Candida albicans 58288 after 96 hrs; type: functional; details: Candida albicans, 58288, 96 h; read-out: MFC99.9; how it was run: as §4
Escherichia coli [25] = assay: Antibacterial activity against Escherichia coli ATCC 25922 after 18 hrs in presence of MgCl2 by broth dilution method; type: functional; details: ATCC 25922, 18 h
Candida albicans [26] = assay: Antifungal activity against Candida albicans SP3903 after 48 hrs by broth microdilution method; type: functional; details: SP3903, 48 h; how it was run: as §3
[27] = Bactericidal activity against Salmonella pullorum ATCC 7913; type: functional, Salmonella enterica subsp. enterica serovar Pullorum; details: Salmonella enterica, read-out: MBC99.9; how it was run: as §7
[28] = tested on: Staphylococcus epidermidis; assay: Antibacterial activity against Staphylococcus epidermidis ATCC 12228 after 24 hrs; type: functional; details: ATCC 12228, 24 h; how it was run: as §6
Candida albicans [29] = assay: Fungicidal activity against Candida albicans SP3902 after 96 hrs; type: functional; details: SP3902, 96 h, read-out: MFC99.9; how it was run: as §4
Candida albicans [30] = assay: Antifungal activity against Candida albicans cgmcc 2.2086 in presence of FeCl3 by broth dilution method; type: functional

Row | Substance | MIC (Candida albicans [1]) [µM] | MIC95 (Pichia kudriavzevii [2]) [µM] | MIC95 (Staphylococcus aureus [3]) [µM] | MIC95 (Candida albicans [4]) [µM] | MIC95 (Candida tropicalis) [µM] | MFC (Candida albicans [5]) [µM] | MIC95 (Candida albicans [6]) [µM] | viability at 24 h, up to 64 µM [7] [%] | MIC (Escherichia coli [8]) [µM] | MIC (Candida albicans [9]) [µM] | MFC (Candida parapsilosis [10]) [µM] | MFC (Pichia kudriavzevii [11]) [µM] | MIC95 (Salmonella typhimurium [12]) [µM] | MIC (Candida albicans [13]) [µM] | MIC (Escherichia coli [14]) [µM] | MIC95 (Candida parapsilosis [15]) [µM] | MIC95 (Candida albicans [16]) [µM] | MIC95 (Staphylococcus aureus [17]) [µM] | MBC (Salmonella typhimurium [18]) [µM] | MIC95 (Candida albicans [19]) [µM] | other results
1 | H-RFFRRFRRFFR-NH2 | 4 | 2 | 8 | 8 | 2 | 16 | 8 | 70 to 80 | 8 | 64 | > 64 | 4 | 4 | 8 | 8 | > 64 | 8 | 4 | 8 | 4 | MBC (Staphylococcus aureus [20]): 16 µM; MFC (Candida albicans [21]): 8 µM; MIC95 (Candida albicans [22]): 8 µM; MIC95 (Candida albicans [23]): 8 µM; MFC (Candida albicans [24]): 16 µM; MIC (Escherichia coli [25]): 2 µM; MIC95 (Candida albicans [26]): 4 µM; MBC [27]: 8 µM; MIC95 [28]: 4 µM; MFC (Candida albicans [29]): 8 µM; MIC (Candida albicans [30]): 8 µM
2 | H-FFRRFRRFF-NH2 | 8 | 4 | 8 | 32 | 4 | 32 | 16 | 70 to 80 | 8 | 32 | > 64 | 4 | 4 | 16 | 8 | > 64 | 16 | 4 | 8 | 16 | MBC (Staphylococcus aureus [20]): 32 µM; MFC (Candida albicans [21]): 8 µM; MIC95 (Candida albicans [22]): 16 µM; MIC95 (Candida albicans [23]): 16 µM; MFC (Candida albicans [24]): 32 µM; MIC (Escherichia coli [25]): 8 µM; MIC95 (Candida albicans [26]): 16 µM; MBC [27]: 64 µM; MIC95 [28]: 4 µM; MFC (Candida albicans [29]): 32 µM; MIC (Candida albicans [30]): 32 µM
3 | H-RIIRRIRRIIR-NH2 | 16 | 4 | 64 | 16 | 1 | 8 | 16 | 70 to 80 | 16 | 64 | > 64 | 8 | 16 | 32 | 16 | > 64 | 8 | 16 | 32 | 8 | MBC (Staphylococcus aureus [20]): > 64 µM; MFC (Candida albicans [21]): 16 µM; MIC95 (Candida albicans [22]): 8 µM; MIC95 (Candida albicans [23]): 8 µM; MFC (Candida albicans [24]): 16 µM; MIC (Escherichia coli [25]): 16 µM; MIC95 (Candida albicans [26]): 4 µM; MBC [27]: 64 µM; MIC95 [28]: 16 µM; MFC (Candida albicans [29]): 16 µM; MIC (Candida albicans [30]): 16 µM
